ChEMBL document CHEMBL1158358, “Synthesis, antimicrobial and cytotoxic activities of some 5-arylidene-4-thioxo-thiazolidine-2-ones” (Eur J Med Chem, 2009)
In brackets after ≈: the same amount, converted by molar mass.

Key:
Format in all cases: functional
Staphylococcus aureus [1] = assay: Antimicrobial activity against multidrug-resistant Staphylococcus aureus H.C. 20794 isolate after 20 hrs by twofold serial dilution technique; conditions: H.C. 20794, 20 h
Procedure, shortened: (§1)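 Twofold serial dilution MIC in agar plates against Gram-positive strains and multidrug-resistant clinical isolates. Inoculum applied was 10⁵ CFU/plate. Plates with culture medium plus DMSO served as negative control. MIC was read after incubation at 35 °C for 20 h.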

Pseudomonas aeruginosa = assay: Antimicrobial activity against Pseudomonas aeruginosa UFPEDA 39 at 300 ug/disk after 24 hrs by disk diffusion method; conditions: UFPEDA 39, 24 h, read-out: IZ
Procedure, shortened: (§2)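 Preliminary screen by disk diffusion. Paper disks (6 mm) holding 300 µg of compound were placed on agar plates inoculated with a standardized microbial suspension. DMSO-only disks served as negative controls. A mean inhibition zone below 7 mm was scored as no sensitivity. Values are means, n = 3.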

Staphylococcus aureus [2] = assay: Antimicrobial activity against Staphylococcus aureus UFPEDA 01 after 20 hrs by twofold serial dilution technique; conditions: UFPEDA 01, 20 h; procedure, shortened: as §1
Staphylococcus [3] = assay: Antimicrobial activity against coagulase-negative Staphylococcus H.A.M. 278 isolate after 20 hrs by twofold serial dilution technique; conditions: H.A.M. 278, 20 h
Procedure, shortened: (§3)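 MIC was determined by twofold serial dilution. Bacteria were tested in plates at 10⁵ CFU/plate and read after 20 h. C. albicans was tested in tubes at 10³ CFU/tube and read after 48 h. All incubations were at 35 °C. Medium plus DMSO served as the negative control.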

Staphylococcus aureus [4] = assay: Antimicrobial activity against multidrug-resistant Staphylococcus aureus H.C. 20905 isolate after 20 hrs by twofold serial dilution technique; conditions: H.C. 20905, 20 h; procedure, shortened: as §1
Staphylococcus aureus [5] = assay: Antimicrobial activity against multidrug-resistant Staphylococcus aureus H.C. 20489 isolate after 20 hrs by twofold serial dilution technique; conditions: H.C. 20489, 20 h; procedure, shortened: as §1
Enterococcus faecalis [6] = assay: Antimicrobial activity against Enterococcus faecalis UFPEDA 138 after 20 hrs by twofold serial dilution technique; conditions: UFPEDA 138, 20 h; procedure, shortened: as §3
Enterococcus faecalis [7] = assay: Antimicrobial activity against multidrug-resistant Enterococcus faecalis H.C. 24708 isolate after 20 hrs by twofold serial dilution technique; conditions: H.C. 24708, 20 h; procedure, shortened: as §1
Bacillus subtilis [8] = assay: Antimicrobial activity against Bacillus subtilis UFPEDA 16 after 20 hrs by twofold serial dilution technique; conditions: UFPEDA 16, 20 h; procedure, shortened: as §3
Enterococcus faecalis [9] = assay: Antimicrobial activity against multidrug-resistant Enterococcus faecalis H.C. 21752 isolate after 20 hrs by twofold serial dilution technique; conditions: H.C. 21752, 20 h; procedure, shortened: as §1
[10] = tested on: Mycolicibacterium smegmatis; assay: Antimicrobial activity against Mycobacterium smegmatis UFPEDA 71 after 20 hrs by twofold serial dilution technique; conditions: UFPEDA 71, 20 h; procedure, shortened: as §3
[11] = tested on: Mycolicibacterium smegmatis; assay: Antimicrobial activity against Mycobacterium smegmatis UFPEDA 71 at 300 ug/disk after 24 hrs by disk diffusion method; conditions: UFPEDA 71, 24 h, read-out: IZ; procedure, shortened: as §2
Staphylococcus aureus [12] = assay: Antimicrobial activity against multidrug-resistant Staphylococcus aureus H.C. 20981 isolate after 20 hrs by twofold serial dilution technique; conditions: H.C. 20981, 20 h; procedure, shortened: as §1
Micrococcus luteus [13] = assay: Antimicrobial activity against Micrococcus luteus UFPEDA 06 after 20 hrs by twofold serial dilution technique; conditions: UFPEDA 06, 20 h; procedure, shortened: as §3
Staphylococcus aureus [14] = assay: Antimicrobial activity against multidrug-resistant Staphylococcus aureus H.C. 21141 isolate after 20 hrs by twofold serial dilution technique; conditions: H.C. 21141, 20 h; procedure, shortened: as §1
Staphylococcus [15] = assay: Antimicrobial activity against coagulase-negative Staphylococcus H.A.M. 338 isolate after 20 hrs by twofold serial dilution technique; conditions: H.A.M. 338, 20 h; procedure, shortened: as §3
Enterococcus faecalis [16] = assay: Antimicrobial activity against Enterococcus faecalis UFPEDA 138 at 300 ug/disk after 24 hrs by disk diffusion method; conditions: UFPEDA 138, 24 h, read-out: IZ; procedure, shortened: as §2
Candida albicans [17] = assay: Antimicrobial activity against Candida albicans UFPEDA 1007 after 48 hrs by twofold serial dilution technique; conditions: UFPEDA 1007, 48 h; procedure, shortened: as §3
Micrococcus luteus [18] = assay: Antimicrobial activity against Micrococcus luteus UFPEDA 06 at 300 ug/disk after 24 hrs by disk diffusion method; conditions: UFPEDA 06, 24 h, read-out: IZ; procedure, shortened: as §2
Staphylococcus aureus [19] = assay: Antimicrobial activity against Staphylococcus aureus UFPEDA 01 at 300 ug/disk after 24 hrs by disk diffusion method; conditions: UFPEDA 01, 24 h, read-out: IZ; procedure, shortened: as §2
Candida albicans [20] = assay: Antimicrobial activity against Candida albicans UFPEDA 1007 at 300 ug/disk after 48 hrs by disk diffusion method; conditions: UFPEDA 1007, 48 h, read-out: IZ; procedure, shortened: as §2
Staphylococcus aureus [21] = assay: Antimicrobial activity against multidrug-resistant Staphylococcus aureus H.C. 21036 isolate after 20 hrs by twofold serial dilution technique; conditions: H.C. 21036, 20 h; procedure, shortened: as §1
Bacillus subtilis [22] = assay: Antimicrobial activity against Bacillus subtilis UFPEDA 16 at 300 ug/disk after 24 hrs by disk diffusion method; conditions: UFPEDA 16, 24 h, read-out: IZ; procedure, shortened: as §2
Serratia marcescens = assay: Antimicrobial activity against Serratia marcescens UFPEDA 398 at 300 ug/disk after 24 hrs by disk diffusion method; conditions: UFPEDA 398, 24 h, read-out: IZ; procedure, shortened: as §2
Enterococcus faecalis [23] = assay: Antimicrobial activity against multidrug-resistant Enterococcus faecalis H.C. 24962 isolate after 20 hrs by twofold serial dilution technique; conditions: H.C. 24962, 20 h; procedure, shortened: as §1
Escherichia coli = assay: Antimicrobial activity against Escherichia coli UFPEDA 224 at 300 ug/disk after 24 hrs by disk diffusion method; conditions: UFPEDA 224, 24 h, read-out: IZ; procedure, shortened: as §2
Enterococcus faecalis [24] = assay: Antimicrobial activity against multidrug-resistant Enterococcus faecalis H.C. 21944 isolate after 20 hrs by twofold serial dilution technique; conditions: H.C. 21944, 20 h; procedure, shortened: as §1
NCI-H292 [25] = assay: Cytotoxicity against human NCI-H292 cells at 10 ug/mL after 72 hrs by MTT assay; conditions: NCI-H292, 72 h, read-out: GI
Procedure, shortened: (§4)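 MTT antiproliferative assay. Cells were diluted to 10⁵ cells/mL in 96-well plates and preincubated for 24 h at 37 °C in humid 5% CO₂. Compounds or vincristine (reference) were then added. Formazan was dissolved and OD read at 540 nm, compared with medium-only control cells. Run in triplicate.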

HEp-2 [26] = assay: Cytotoxicity against human Hep2 cells at 10 ug/mL after 72 hrs by MTT assay; conditions: HEp-2, 72 h, read-out: GI; procedure, shortened: as §4
NCI-H292 [27] = assay: Cytotoxicity against human NCI-H292 cells at 2.5 ug/mL after 72 hrs by MTT assay; conditions: NCI-H292, 72 h, read-out: GI; procedure, shortened: as §4
HEp-2 [28] = assay: Cytotoxicity against human Hep2 cells at 1.25 ug/mL after 72 hrs by MTT assay; conditions: HEp-2, 72 h, read-out: GI; procedure, shortened: as §4
NCI-H292 [29] = assay: Cytotoxicity against human NCI-H292 cells at 5 ug/mL after 72 hrs by MTT assay; conditions: NCI-H292, 72 h, read-out: GI; procedure, shortened: as §4
HEp-2 [30] = assay: Cytotoxicity against human Hep2 cells at 5 ug/mL after 72 hrs by MTT assay; conditions: HEp-2, 72 h, read-out: GI; procedure, shortened: as §4
NCI-H292 [31] = assay: Cytotoxicity against human NCI-H292 cells at 1.25 ug/mL after 72 hrs by MTT assay; conditions: NCI-H292, 72 h, read-out: GI; procedure, shortened: as §4

SMILES | MIC (Staphylococcus aureus [1]) [µg/mL] | zone of inhibition at 300 µg/disc (Pseudomonas aeruginosa) [mm] | MIC (Staphylococcus aureus [2]) [µg/mL] | MIC (Staphylococcus [3]) [µg/mL] | MIC (Staphylococcus aureus [4]) [µg/mL] | MIC (Staphylococcus aureus [5]) [µg/mL] | MIC (Enterococcus faecalis [6]) [µg/mL] | MIC (Enterococcus faecalis [7]) [µg/mL] | MIC (Bacillus subtilis [8]) [µg/mL] | MIC (Enterococcus faecalis [9]) [µg/mL] | MIC [10] [µg/mL] | zone of inhibition at 300 µg/disc [11] [mm] | MIC (Staphylococcus aureus [12]) [µg/mL] | MIC (Micrococcus luteus [13]) [µg/mL] | MIC (Staphylococcus aureus [14]) [µg/mL] | MIC (Staphylococcus [15]) [µg/mL] | zone of inhibition at 300 µg/disc (Enterococcus faecalis [16]) [mm] | MIC (Candida albicans [17]) [µg/mL] | zone of inhibition at 300 µg/disc (Micrococcus luteus [18]) [mm] | zone of inhibition at 300 µg/disc (Staphylococcus aureus [19]) [mm] | other results
O=C1NC(=S)CS1 | 32 (≈ 240 µM) | < 7 | 8 (≈ 60.1 µM) | 64 (≈ 480 µM) | 32 (≈ 240 µM) | 64 (≈ 480 µM) | 64 (≈ 480 µM) | 32 (≈ 240 µM) | 4 (≈ 30 µM) | 32 (≈ 240 µM) | 32 (≈ 240 µM) | 18 | 32 (≈ 240 µM) | 4 (≈ 30 µM) | 32 (≈ 240 µM) | 64 (≈ 480 µM) | 22 | 8 (≈ 60.1 µM) | 26 | 19 | zone of inhibition at 300 µg/disc (Candida albicans [20]): 19 mm; MIC (Staphylococcus aureus [21]): 32 µg/mL (≈ 240 µM); zone of inhibition at 300 µg/disc (Bacillus subtilis [22]): 21 mm; zone of inhibition at 300 µg/disc (Serratia marcescens): < 7 mm; MIC (Enterococcus faecalis [23]): 32 µg/mL (≈ 240 µM); zone of inhibition at 300 µg/disc (Escherichia coli): < 7 mm; MIC (Enterococcus faecalis [24]): 32 µg/mL (≈ 240 µM)
O=C1NC(=S)/C(=C/c2ccc(Cl)cc2)S1 | 2 (≈ 7.82 µM) | < 7 | 4 (≈ 15.6 µM) | 4 (≈ 15.6 µM) | 2 (≈ 7.82 µM) | 2 (≈ 7.82 µM) | 32 (≈ 125 µM) | 16 (≈ 62.6 µM) | 16 (≈ 62.6 µM) | 16 (≈ 62.6 µM) | 32 (≈ 125 µM) | 20 | 2 (≈ 7.82 µM) | 32 (≈ 125 µM) | 8 (≈ 31.3 µM) | 4 (≈ 15.6 µM) | 17 | 64 (≈ 250 µM) | 25 | 27 | inhibition of growth at 10 µg/mL (NCI-H292 [25]): 41.4%; inhibition of growth at 10 µg/mL (HEp-2 [26]): 22.2%; inhibition of growth at 2.5 µg/mL (NCI-H292 [27]): 28.6%; inhibition of growth at 1.25 µg/mL (HEp-2 [28]): 0.92%; inhibition of growth at 5 µg/mL (NCI-H292 [29]): 35.8%; inhibition of growth at 5 µg/mL (HEp-2 [30]): 16.1%; zone of inhibition at 300 µg/disc (Candida albicans [20]): 12 mm; MIC (Staphylococcus aureus [21]): 2 µg/mL (≈ 7.82 µM); zone of inhibition at 300 µg/disc (Bacillus subtilis [22]): 22 mm; zone of inhibition at 300 µg/disc (Serratia marcescens): < 7 mm; MIC (Enterococcus faecalis [23]): 16 µg/mL (≈ 62.6 µM); zone of inhibition at 300 µg/disc (Escherichia coli): < 7 mm; inhibition of growth at 1.25 µg/mL (NCI-H292 [31]): 10%; MIC (Enterococcus faecalis [24]): 16 µg/mL (≈ 62.6 µM)
